According to ChEMBL document CHEMBL3822356, “Urotensin II((4-11)) Azasulfuryl Peptides: Synthesis and Biological Activity” (J Med Chem, 2016):
pIC50: −log10 of the molar value. Active and inactive are the calls of the source. No cut-off for these calls is given here. Where a SMILES comes first, the peptide text is derived from it.

Legend:
Urotensin-2 receptor = molecular target: T1, Urotensin-2 receptor (Homo sapiens, UniProt Q9UKP6); assay: Displacement of [125I]-hU2 from human UT2 receptor expressed in CHO cells after 90 mins by gamma counter assay; assay type: cell-based
T1 sequence (Q9UKP6 whole entry): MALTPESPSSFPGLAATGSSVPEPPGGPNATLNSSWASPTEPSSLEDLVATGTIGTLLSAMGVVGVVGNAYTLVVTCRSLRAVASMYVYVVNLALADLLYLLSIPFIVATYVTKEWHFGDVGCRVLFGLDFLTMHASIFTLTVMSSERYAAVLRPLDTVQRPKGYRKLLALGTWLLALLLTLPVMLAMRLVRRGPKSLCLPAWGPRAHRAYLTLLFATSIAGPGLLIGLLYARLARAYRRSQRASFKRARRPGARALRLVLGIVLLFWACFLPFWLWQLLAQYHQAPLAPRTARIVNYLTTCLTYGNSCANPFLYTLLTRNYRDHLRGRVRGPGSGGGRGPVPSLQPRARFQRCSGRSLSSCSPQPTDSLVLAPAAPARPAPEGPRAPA
Outline: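 CHO cells overexpressing human UT receptor incubated with test peptide. Displacement of 125I-hUII from UT measured. At least three independent experiments, each determination in triplicate; mean ± S.E.M.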

[1] = molecular target: T2, Urotensin-2 receptor (Homo sapiens) (UniProt Q9UKP6); assay: Displacement of [125I]-hU2 from human UT2 receptor expressed in CHO cells at 10^-5 M after 90 mins by gamma counter assay; assay type: cell-based
T2 sequence (whole entry): T1 sequence (Q9UKP6 whole entry)

[2] = molecular target: T3, Urotensin-2 receptor (Rattus norvegicus) (UniProt P49684); assay: Partial agonist activity at UT2 receptor in Sprague-Dawley rat thoracic aorta ring assessed as induction of aortic contractions at 10 to 100 uM relative to KCl; assay type: tissue-based
T3 sequence (whole entry): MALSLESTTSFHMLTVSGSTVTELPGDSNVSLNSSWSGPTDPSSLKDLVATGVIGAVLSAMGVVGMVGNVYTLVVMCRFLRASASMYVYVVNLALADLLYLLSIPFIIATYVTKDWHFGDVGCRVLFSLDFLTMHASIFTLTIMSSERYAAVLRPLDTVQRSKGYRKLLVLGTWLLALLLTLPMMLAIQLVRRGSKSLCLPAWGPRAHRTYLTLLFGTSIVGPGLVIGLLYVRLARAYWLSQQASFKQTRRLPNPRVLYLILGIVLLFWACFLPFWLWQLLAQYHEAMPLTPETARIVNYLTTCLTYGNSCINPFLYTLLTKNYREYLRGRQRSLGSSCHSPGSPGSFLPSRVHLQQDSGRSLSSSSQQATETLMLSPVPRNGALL
Outline: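 Peptides applied alone to rat aortic rings to test for induced contraction. Response expressed as percent of KCl-induced contraction.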

[3] = molecular target: T3, Urotensin-2 receptor (Rattus norvegicus); assay: Antagonist activity at UT2 receptor in Sprague-Dawley rat thoracic aorta ring assessed as Emax for hU2-induced aortic contractions at 10^-5M relative to KCl; assay type: tissue-based
Outline: (§1)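 Rat aortic rings pre-exposed to test peptide at 10^-5 M, then given cumulative increasing concentrations (10^-11 to 10^-6 M) of hUII or URP. Contraction measured to give pEC50 and Emax, expressed relative to KCl-induced contraction. Mean ± SEM; unpaired Student's t test against hUII or URP alone.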

[4] = molecular target: T3, Urotensin-2 receptor (Rattus norvegicus); assay: Antagonist activity at UT2 receptor in Sprague-Dawley rat thoracic aorta ring assessed as Emax for URP-induced aortic contractions at 10^-5M relative to KCl; assay type: tissue-based; outline: as §1

With `CC(C)[C@H](NC(=O)[C@@H]1CSSC[C@H](NC(=O)[C@@H](N)CC(=O)O)C(=O)N[C@@H](Cc2ccccc2)C(=O)NN(Cc2ccc(-c3ccccc3)cc2)S(=O)(=O)N[C@@H](CCCCN)C(=O)N[C@@H](Cc2ccc(O)cc2)C(=O)N1)C(=O)O` the pIC50 (Urotensin-2 receptor) was less than 6.00, the inhibition [1] was 40% and the Efficacy [2] was 3%. The Emax [3] was 51% and the Emax [4] was 69%.
In the case of `CC(C)[C@H](NC(=O)[C@@H]1CSSC[C@H](NC(=O)[C@@H](N)CC(=O)O)C(=O)N[C@@H](Cc2ccccc2)C(=O)N[C@@H](Cc2c[nH]c3ccccc23)C(=O)NN(CCCCN)S(=O)(=O)N[C@@H](Cc2ccc(O)cc2)C(=O)N1)C(=O)O` (HELM PEPTIDE1{D.C.F.W.[NCCCCN(N[*:1])S(=O)(=O)N[C@@H](Cc1ccc(O)cc1)C(=O)[*:2]].C.V}$PEPTIDE1,PEPTIDE1,2:R3-6:R3$$$V2.0), the pIC50 (Urotensin-2 receptor) was less than 6.00, the inhibition [1] was 40% and the Activity [2] was “inactive”. For the same compound, the Emax [3] was 83% and the Emax [4] was 110%.
`CC(C)[C@H](NC(=O)[C@@H]1CSSC[C@H](NC(=O)[C@@H](N)CC(=O)O)C(=O)N[C@@H](Cc2ccccc2)C(=O)NN(Cc2ccccc2)S(=O)(=O)N[C@@H](CCCCN)C(=O)N[C@@H](Cc2ccc(O)cc2)C(=O)N1)C(=O)O` (HELM PEPTIDE1{D.C.F.[NCCCC[C@H](NS(=O)(=O)N(Cc1ccccc1)N[*:1])C(=O)[*:2]].Y.C.V}$PEPTIDE1,PEPTIDE1,2:R3-6:R3$$$V2.0) gave a pIC50 (Urotensin-2 receptor) of less than 6.00, an inhibition [1] of 40% and an Efficacy [2] of 3%. It also gave an Emax [3] of 87% and an Emax [4] of 101%.
`CC(C)[C@H](NC(=O)[C@@H]1CSSC[C@H](NC(=O)[C@@H](N)CC(=O)O)C(=O)N[C@@H](Cc2ccccc2)C(=O)NN(Cc2ccc3ccccc3c2)S(=O)(=O)N[C@@H](CCCCN)C(=O)N[C@@H](Cc2ccc(O)cc2)C(=O)N1)C(=O)O` showed a pIC50 (Urotensin-2 receptor) of less than 6.00, an inhibition [1] of 40% and an Efficacy [2] of 3%. For the same compound, the Emax [3] was 65% and the Emax [4] was 105%.
`CC(C)[C@H](NC(=O)[C@@H]1CSSC[C@H](NC(=O)[C@@H](N)CC(=O)O)C(=O)N[C@@H](Cc2ccccc2)C(=O)N[C@@H](Cc2c[nH]c3ccccc23)C(=O)NN(CCCCN(C)C)S(=O)(=O)N[C@@H](Cc2ccc(O)cc2)C(=O)N1)C(=O)O` (HELM PEPTIDE1{D.C.F.W.[CN(C)CCCCN(N[*:1])S(=O)(=O)N[C@@H](Cc1ccc(O)cc1)C(=O)[*:2]].C.V}$PEPTIDE1,PEPTIDE1,2:R3-6:R3$$$V2.0) was tested, and the pIC50 (Urotensin-2 receptor) was less than 6.00, the inhibition [1] was 40% and the Activity [2] was “inactive”. For the same compound, the Emax [3] was 83% and the Emax [4] was 110%.
With `CC(C)[C@H](NC(=O)[C@@H]1CSSC[C@H](NC(=O)[C@H](C)N)C(=O)N[C@@H](Cc2ccccc2)C(=O)N[C@@H](Cc2c[nH]c3ccccc23)C(=O)N[C@@H](CCCCN)C(=O)N[C@@H](Cc2ccc(O)cc2)C(=O)N1)C(=O)O` the Activity [2] was “Active”.
For `CC(C)[C@H](NC(=O)[C@@H]1CSSC[C@H](NC(=O)[C@H](CC(=O)O)NC(=O)[C@@H]2CCCN2C(=O)[C@@H](NC(=O)[C@@H](N)CCC(=O)O)[C@@H](C)O)C(=O)N[C@@H](Cc2ccccc2)C(=O)N[C@@H](Cc2c[nH]c3ccccc23)C(=O)N[C@@H](CCCCN)C(=O)N[C@@H](Cc2ccc(O)cc2)C(=O)N1)C(=O)O`, the Activity [2] was “Active”.
With `CC(C)[C@H](NC(=O)[C@@H]1CSSC[C@H](NC(=O)[C@@H](N)CC(=O)O)C(=O)N[C@@H](Cc2ccccc2)C(=O)NN(Cc2cccc3ccccc23)S(=O)(=O)N[C@@H](CCCCN)C(=O)N[C@@H](Cc2ccc(O)cc2)C(=O)N1)C(=O)O` the pIC50 (Urotensin-2 receptor) was less than 6.00, the inhibition [1] was 40% and the Efficacy [2] was 3%. It also gave an Emax [3] of 29% and an Emax [4] of 38%.
